TRPC6 act = activates the mouse TRPC6 cation channel; Q61143; HEK293-TRPC6 membrane potential dye fluorescence; stronger effect = higher value; B-score at 10 µM; actives 0.13% (n = 310,000); AID 2550;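 active means B-score of the integrated fluorescence ratio above library mean plus 3 SD, and starting fluorescence ratio within library mean plus 5 SD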;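 further: higher score means more depolarization so channel activation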
TRPC6 inh = blocks the mouse TRPC6 cation channel. B-score at 10 µM. HEK293-TRPC6, membrane potential dye, ACh-evoked depolarization; stronger effect = lower value. actives 1.1% (n = 310,000). Q61143;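 active means B-score under library mean minus 3 SD, initial fluorescence not abnormally high, positive integrated signal ratio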;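 further: B-score derived from integrated fluorescence ratio over the kinetic read; more negative B-score means stronger inhibition of depolarization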
Kir21 inh = Kir2.1 (mouse) channel inhibition; HEK293-Kir2.1, FluxOR thallium flux fluorescence; stronger effect = lower value; actives 0.85% (n = 310,000); B-score at 10 µM;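 active means fluorescence ratio B-score at or below minus 3 SD of library scores, with starting-brightness B-score within 2 SD, cut at about -4.2 in these data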;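 further: channel flux triggered by added potassium and thallium sulfate stimulus; B-score of peak minus minimum fluorescence over baseline after thallium stimulus; more negative B-score means stronger Kir2.1 block with less thallium influx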
Target sequence (P35561 whole entry, looked up): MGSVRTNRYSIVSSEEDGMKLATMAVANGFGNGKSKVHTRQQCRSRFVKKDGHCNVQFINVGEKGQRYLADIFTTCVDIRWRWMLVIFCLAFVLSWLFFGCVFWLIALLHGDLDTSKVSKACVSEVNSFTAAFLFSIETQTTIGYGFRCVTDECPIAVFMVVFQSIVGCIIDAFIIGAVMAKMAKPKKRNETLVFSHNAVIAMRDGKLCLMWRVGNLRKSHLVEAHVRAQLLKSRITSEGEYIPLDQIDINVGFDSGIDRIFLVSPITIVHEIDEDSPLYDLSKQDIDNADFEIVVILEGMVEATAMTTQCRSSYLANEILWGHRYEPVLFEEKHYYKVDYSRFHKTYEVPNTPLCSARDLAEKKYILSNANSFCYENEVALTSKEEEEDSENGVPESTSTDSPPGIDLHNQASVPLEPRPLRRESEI
TRPC4 act = opens the mouse TRPC4 cation channel | Q9QUQ5 | HEK293 TRPC4beta/mu-opioid, Fluo4 calcium fluorescence; stronger effect = higher value | B-score at 10 µM | actives 0.49% (n = 310,000) | AID 2237;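 active means B-score above 5 SD of library B-scores, and initial fluorescence ratio not above library mean plus 5 SD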;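 further: positive B-score marks a calcium rise read as TRPC4 activation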
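Technique: kinetic Fluo4 calcium fluorescence; Test system: TRPC4beta and mu-opioid receptor HEK293 stable cells; Measure: B-scored integrated calcium fluorescence ratio; Benchmarks: low control buffer alone, high control maximal DAMGO; Schedule: 45 min room-temperature Fluo4 loading, 110 s read.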
TRPC4 inh = blocks the mouse TRPC4 cation channel; Q9QUQ5; HEK293 TRPC4beta/mu-opioid, DAMGO-evoked Fluo4 calcium flux; stronger effect = lower value; B-score at 10 µM; actives 0.39% (n = 300,000);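 active means B-score over 3 SD under the library average, no early fluorescence shift, positive overall ratio signal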
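Assay system: Stable TRPC4beta/mu-opioid receptor HEK293 cells | Reagent: DAMGO in two steps, submaximal then maximal | Compound dosing: Single concentration per test compound | Signal: Fluo4 Ca2+ flux fluorescence | Evaluation: Per-well B score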
TRPC4 PAM = TRPC4 (mouse) allosteric potentiation. AID 2227. Q9QUQ5. B-score at 10 µM. HEK293 TRPC4beta/mu-opioid, DAMGO EC20, Fluo-4 Ca2+ flux; stronger effect = higher value. actives 0.42% (n = 310,000);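 active means B-score of calcium response area above 5 SD of library B-scores, with initial fluorescence ratio within 5 SD of library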;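 further: B-score of integrated fluorescence ratio over time as area under calcium response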
* = called active by the depositor. This is a sample that favours compounds with a hit; in the whole collection about 2.9% have one here.

How did O=C1CSC(c2ccccc2F)N1c1cc(Cl)ccc1O (configuration not stated) do in these assays?
TRPC6 act: inactive; TRPC6 inh: inactive; Kir21 inh: -6*; TRPC4 act: inactive; TRPC4 inh: inactive; TRPC4 PAM: inactive

Results for COc1cc(-c2ccccc2)nc2ccccc12 ?
TRPC6 act: inactive; TRPC6 inh: inactive; Kir21 inh: -1.61; TRPC4 act: inactive; TRPC4 inh: inactive; TRPC4 PAM: inactive

Results for CCOC(=O)c1cn(CC#N)c2cc(F)c(F)cc2c1=O ?
TRPC6 act: inactive; TRPC6 inh: inactive; Kir21 inh: 1.46; TRPC4 act: inactive; TRPC4 inh: inactive; TRPC4 PAM: inactive

What do the screens show for `O=C(Nc1nc(-c2ccccc2)cs1)Nc1ccc(F)cc1F`?
TRPC6 act: inactive; TRPC6 inh: inactive; Kir21 inh: 1.5; TRPC4 act: inactive; TRPC4 inh: inactive; TRPC4 PAM: inactive

How did Cc1ccc2nc3c(c(C(=O)OCC(=O)N(C)C4CCS(=O)(=O)C4)c2c1)CCCC3 (configuration not stated) do in these assays?
TRPC6 act: inactive; TRPC6 inh: inactive; Kir21 inh: 0.17; TRPC4 act: inactive; TRPC4 inh: inactive; TRPC4 PAM: inactive

What do the screens show for `O=C(CCc1nnc(CCCCc2ccccc2)o1)N1CCCCC1CCO` (configuration not stated)?
TRPC6 act: inactive; TRPC6 inh: inactive; Kir21 inh: 0.02; TRPC4 act: inactive; TRPC4 inh: inactive; TRPC4 PAM: inactive

How did CC(=O)Nc1ccc(SCC(=O)OCC(=O)NC(=O)NCCC(C)C)cc1 do in these assays?
TRPC6 act: inactive; TRPC6 inh: inactive; Kir21 inh: -0.06; TRPC4 act: inactive; TRPC4 inh: inactive; TRPC4 PAM: inactive

What do the screens show for `COc1ccc(S(=O)(=O)N2CCCCC2)cc1NC(=O)C1CSC2(C)CCC(=O)N12` (configuration not stated)?
TRPC6 act: inactive; TRPC6 inh: inactive; Kir21 inh: 0.45; TRPC4 act: inactive; TRPC4 inh: inactive; TRPC4 PAM: inactive

How did Cc1ccc(/C=C2\SC(=S)N(CCCC(=O)Nc3ccccc3C(=O)O)C2=O)cc1 do in these assays?
TRPC6 act: inactive; TRPC6 inh: inactive; Kir21 inh: -0.08; TRPC4 act: inactive; TRPC4 inh: inactive; TRPC4 PAM: inactive

What do the screens show for `COc1cc2c(cc1Cl)/C(=C\CCN(C)C)c1ccccc1S2`?
TRPC6 act: inactive; TRPC6 inh: inactive; Kir21 inh: -10.7*; TRPC4 act: inactive; TRPC4 inh: inactive; TRPC4 PAM: inactive

Results for CCCCC(CC)c1nnc(NC(=O)c2cccs2)s1 (configuration not stated) ?
TRPC6 act: inactive; TRPC6 inh: inactive; Kir21 inh: -1.87; TRPC4 act: inactive; TRPC4 inh: -9*; TRPC4 PAM: inactive

What do the screens show for `Cc1ccc(OC(C)C(=O)N2CCCc3ccccc32)cc1` (configuration not stated)?
TRPC6 act: inactive; TRPC6 inh: inactive; Kir21 inh: -5.48*; TRPC4 act: inactive; TRPC4 inh: inactive; TRPC4 PAM: inactive

Results for Oc1ccc(Cl)cc1CNn1cnnc1 ?
TRPC6 act: inactive; TRPC6 inh: inactive; Kir21 inh: 0.02; TRPC4 act: inactive; TRPC4 inh: inactive; TRPC4 PAM: inactive

What do the screens show for `COC(=O)c1ccccc1S(=O)(=O)N1CCC(C(=O)OCC(=O)NCC(F)(F)F)CC1`?
TRPC6 act: inactive; TRPC6 inh: inactive; Kir21 inh: 1.29; TRPC4 act: inactive; TRPC4 inh: inactive; TRPC4 PAM: inactive

What do the screens show for `Cc1cc(N/N=C/c2c[nH]c3ccccc23)c2ccccc2n1`?
TRPC6 act: inactive; TRPC6 inh: inactive; Kir21 inh: 0.93; TRPC4 act: inactive; TRPC4 inh: inactive; TRPC4 PAM: inactive

What do the screens show for `Cc1nn(-c2cccc(Cl)c2)c2nc(C(F)(F)F)[nH]c(=O)c12`?
TRPC6 act: inactive; TRPC6 inh: inactive; Kir21 inh: -0.28; TRPC4 act: inactive; TRPC4 inh: -8*; TRPC4 PAM: inactive

Results for COc1cccc(-n2ccnc2SCC(=O)N2CCCc3ccccc32)c1 ?
TRPC6 act: inactive; TRPC6 inh: inactive; Kir21 inh: -7.55*; TRPC4 act: inactive; TRPC4 inh: inactive; TRPC4 PAM: inactive

Results for O=C(NCCCOc1cccc(CN2CCCCC2)c1)c1ccc(Cl)c(Cl)c1 ?
TRPC6 act: inactive; TRPC6 inh: inactive; Kir21 inh: -2.96; TRPC4 act: inactive; TRPC4 inh: inactive; TRPC4 PAM: inactive

What do the screens show for `COc1ccc(NC2CCCN(C(=O)CCc3cccc(Cl)c3)C2)cc1` (configuration not stated)?
TRPC6 act: inactive; TRPC6 inh: inactive; Kir21 inh: -4.21*; TRPC4 act: inactive; TRPC4 inh: inactive; TRPC4 PAM: inactive

Results for CCOC(=O)c1sc2ncnc(N3CCN(C(=O)OCC)CC3)c2c1C ?
TRPC6 act: inactive; TRPC6 inh: inactive; Kir21 inh: -1.31; TRPC4 act: inactive; TRPC4 inh: inactive; TRPC4 PAM: inactive

What do the screens show for `O=c1c2ccccc2oc2ccc(NCCCn3ccnc3)cc12`?
TRPC6 act: inactive; TRPC6 inh: inactive; Kir21 inh: 0.88; TRPC4 act: inactive; TRPC4 inh: inactive; TRPC4 PAM: inactive

Results for CCOc1ccc(/C=N/Nc2cc(N3CCOCC3)nc(C)n2)c(O)c1 ?
TRPC6 act: inactive; TRPC6 inh: inactive; Kir21 inh: -0.91; TRPC4 act: inactive; TRPC4 inh: inactive; TRPC4 PAM: inactive

Results for COC(=O)c1ccc(NC(=O)c2ccccc2C(=O)Nc2ccc(C(=O)OC)cc2)cc1 ?
TRPC6 act: inactive; TRPC6 inh: inactive; Kir21 inh: -0.02; TRPC4 act: inactive; TRPC4 inh: inactive; TRPC4 PAM: inactive

Results for CCNS(=O)(=O)c1ccc(NC(=O)Nc2ccc3c(c2)OCO3)cc1 ?
TRPC6 act: inactive; TRPC6 inh: inactive; Kir21 inh: -0.9; TRPC4 act: 61*; TRPC4 inh: inactive; TRPC4 PAM: inactive

Results for O=C(CSc1ccc(F)cc1)Nc1ccccc1N1CCOCC1 ?
TRPC6 act: inactive; TRPC6 inh: inactive; Kir21 inh: -13.5*; TRPC4 act: inactive; TRPC4 inh: inactive; TRPC4 PAM: inactive

Results for O=S(=O)(c1ccccc1)c1nc(-c2cccc(Cl)c2)oc1N1CCOCC1 ?
TRPC6 act: inactive; TRPC6 inh: inactive; Kir21 inh: 0.3; TRPC4 act: inactive; TRPC4 inh: inactive; TRPC4 PAM: 10*
